# Screens from PubChem.
# Most compounds without a hit are left out; they make up all but 1.9% or so of the library.
# Vif inh = HIV Vif inhibition | HEK293T cells, Vif self-association by quenched fluorescence, imaging, 24 h | inhibition, % at 7.49 µM | 340,000 compounds, 0.35% hits | AID 602346; in the data active means inhibition above about 50%, passing the limit was not always enough
# MsrA inh = inhibitors of bovine MsrA | purified bovine MsrA, absorbance read-out | inhibition, % at 15.5 µM | 360,000 compounds, 0.75% hits | AID 651718; in the data active means inhibition above about 4.5%;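 further: 0% = vehicle wells with enzyme and 100% = reference inhibitor wells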
# UCH37 DUB inh = human UCH37 deubiquitinating enzyme inhibition; purified proteasome/UCH37, Ub-AMC cleavage fluorescence; AID 588478; Q9Y5K5; inhibition, % (concentration not given with the values); 330,000 compounds, 0.33% hits;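 active means mean inhibition over replicate wells above about 20%, limit read from the data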;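 further: 0% = compound-free wells with enzyme and 100% = wells lacking proteasome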
# Target sequence (Q9Y5K5 whole entry, looked up): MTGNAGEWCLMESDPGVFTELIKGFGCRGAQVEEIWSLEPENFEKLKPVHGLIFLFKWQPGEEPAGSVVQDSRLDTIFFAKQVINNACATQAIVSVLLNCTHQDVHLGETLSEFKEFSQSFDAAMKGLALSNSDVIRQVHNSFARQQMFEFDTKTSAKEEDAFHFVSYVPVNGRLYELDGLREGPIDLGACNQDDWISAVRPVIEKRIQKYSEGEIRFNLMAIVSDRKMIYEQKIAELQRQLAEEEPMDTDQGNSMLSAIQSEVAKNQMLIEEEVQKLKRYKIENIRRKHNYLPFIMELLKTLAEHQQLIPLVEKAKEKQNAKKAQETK
#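 Material: human UCH37 enzyme supplied as purified proteasome complex. Measure: % inhibition of Ub-AMC cleavage fluorescence. Medium: pH 7.4 Tris-HCl (50 mM) with ovalbumin, ATP-MgCl2, DTT. Times: 30 min preincubation with enzyme, 25 min cleavage at room temperature. Detection: AMC fluorescence intensity at 355/460 nm.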
# aDG glyco act = increases alpha dystroglycan glycosylation; Pro5-aDG cells, alpha-DG glycosylation AlphaScreen (IIH6); 0% Pro5, 100% B10-LARGE cell signal; activation, % at 10 µM; 360,000 compounds, 0.22% hits;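 active means activation of at least 8% versus controls, or a plate z-score of at least 8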;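 further: Pro5 are CHO cells carrying HIG-tagged alpha-DG that lacks glycosylation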
# bovine MsrA act = bovine methionine sulfoxide reductase A activation. purified bovine MsrA, absorbance read-out. activation, % at 10.6 µM. 360,000 compounds, 0.3% hits. AID 602163; in the data active means activation above about 7.5%;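 further: 0% = vehicle and 100% = reference activator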
# Glyco luc inh = blocks N-linked glycosylation in D54 reporter cells; D54 ERlucT glycosylation luciferase reporter, 24 h; percent of 100 nM tunicamycin response; 360,000 compounds, 0.23% hits; reporter increase, % at 12.5 µM;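 active means mean luciferase reporter signal, scaled so untreated is 0 and the glycosylation-blocking control 100, at or above a set limit in every replicate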;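 further: luciferase carries N-glycosylation sites so blocking glycosylation raises the light; 0% = median of neutral control wells and 100% = median of 100 nM tunicamycin wells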
# Numbers without * were called inactive; i = inactive; nt = not tested or not shown.
SMILES,Vif inh,MsrA inh,UCH37 DUB inh,aDG glyco act,bovine MsrA act,Glyco luc inh
COCCNC(=S)N1CCc2cc(OC)c(OC)cc2C1c1cccs1 (stereo unspecified),3,0,3,0,-3,59*
Cc1cccc(N=Cc2c(O)cc(C)oc2=O)n1,nt,nt,-3,nt,nt,nt
COc1cc(/C=C(\C#N)C(=O)c2ccc(O)c(O)c2)cc(I)c1O,10,4.6*,12,0,-8,3
COc1ccc(N/C=C/C(=O)c2ccc(OC)c(OC)c2)cc1,1,2,-19,0,-4,3
COc1cc(OC)cc(-c2sc3ccc(OC)cc3c2C#CC2(N)CCCCC2)c1,2,1,nt,3,-1,-5
Oc1ccc(C=NNc2cc(N3CCOCC3)nc(N3CCOCC3)n2)c(O)c1,nt,nt,7,nt,nt,nt
CS(=O)(=O)N1CCN(c2ccc([N+](=O)[O-])c(NCc3ccccc3)c2)CC1,-5,1,-5,0,-2,-4
CSc1nncc(C(C)=NO)n1,nt,nt,3,nt,nt,nt
CCOc1cc(/C=N/N=C2/NC(=O)C(CC(=O)O)S2)ccc1OCc1ccc(Cl)cc1 (stereo unspecified),-7,3,nt,0,-7,0
O=C(CC(=O)NN=Cc1c(Cl)cccc1Cl)NCc1cccnc1,nt,nt,1,nt,nt,nt
CN1/C(=C\C(=O)COC(=O)c2ccco2)C(C)(C)c2ccccc21,12,3,-36,0,-5,-3
COC(=O)c1ccc(C)c(NS(=O)(=O)c2ccc3c(c2)OCCO3)c1,nt,nt,3,0,-4,31*
O=c1c2c3c(sc2ncn1N=Cc1cccnc1)CCCC3,nt,nt,4,nt,nt,nt
Nc1ccc(C(=O)NN=Cc2cn(Cc3ccccc3)c3ccccc23)cc1,nt,nt,-12,nt,nt,nt
NC(=O)c1ccc2c(=O)n3c(-c4cc(Cl)c(N)c(Cl)c4)csc3nc2c1,-1,1,5,0,-1,29*
CN(C)c1ccc(C(O)Cc2nc3ccccc3n2C)cc1 (stereo unspecified),120*,0,-1,0,6,-11
O=C(Cc1ccc([N+](=O)[O-])cc1)NNC(=O)c1cccs1,8,-2,0,0,0,-1
COc1ccc(C2=Nn3c(nnc3-c3ccco3)SC2)cc1,5,2,6,0,-8,25*
CCCCCCC(=O)N(O)C1CC(=O)N(c2ccc(C)cc2)C1=O (stereo unspecified),2,0,6,0,-16,38*
COc1cc(Cl)c(C)cc1NC(=O)CN1CCN(C(=O)C2CC2)CC1,19,nt,1,0,5,28*
O=C(/C=C/c1ccco1)Nc1ccc2c(c1)OCCO2,-6,4.6*,13,0,-5,-13
CCN(CC(=O)Nc1ccc([N+](=O)[O-])cc1OC)c1ccccc1,-3,4.8*,5,0,-3,-3
Cc1nn(CCCC(=O)N2CCc3ccccc3C2)c(=O)c2cc3sccc3n12,85*,1,0,0,-6,3
C(=C/c1nccc2c1[nH]c1ccccc12)/c1ccc2c(c1)OCO2,72*,2,-273,0,-4,0
Cc1cc(NC(=O)CSc2nc3c([nH]c4ccccc43)c(=O)n2-c2cccc(C(F)(F)F)c2)no1,51*,nt,3,0,1,-5
SMILES,Vif inh,MsrA inh,UCH37 DUB inh,aDG glyco act,bovine MsrA act,Glyco luc inh
COC(=O)/C=C1/S/C(=N/NC(=O)c2ccc(OC)cc2)NC1=O,15,0,25*,0,-2,1
Cc1csc(NN=Cc2ccc(O)c([N+](=O)[O-])c2)n1,nt,nt,20*,nt,nt,nt
C[n+]1c2n(c3ccccc31)N=C(c1ccc(-c3ccccc3)cc1)CS2,nt,0,12,0,-2,8
O=C(Cc1csc(N2CCOCC2)n1)NN=Cc1ccc(F)cc1,nt,nt,1,nt,nt,nt
CC(=NNC(=S)NC(C)C)c1cccc([N+](=O)[O-])c1,nt,nt,5,nt,nt,nt
CCCCN(C=O)c1c(CC)nc2c(OCCOc3ccccc3)cccn12,58*,0,nt,0,2,-2
Cn1c(=O)n(C)c2cc(NS(=O)(=O)c3ccc4c(c3)CCCC4)ccc21,-8,-1,3,3,-10,37*
Cn1c(SCC(=O)NN=Cc2ccncc2)nc2ccccc21,nt,nt,3,nt,nt,nt
O=C1C2C(C(=O)N1N=Cc1ccc(N3CCCCC3)o1)C1C=CC2C12CC2 (stereo unspecified),nt,nt,6,nt,nt,nt
CN(C)C=Nc1nc2nccc(-c3ccccc3)n2n1,nt,nt,i,nt,nt,nt
O=C(N/N=C/c1ccc(N2CCOCC2)cc1)c1cccs1,-4,4.6*,nt,0,-7,-2
COc1ccc(-n2c(SCC(=O)N3CCOCC3)nc(O)c(Cc3ccccc3)c2=O)cc1,28,0,30*,0,-1,-1
O=C(CCl)NCCN1C(=O)S/C(=C\c2cccnc2)C1=O,8,3,1,0,-9,-3
CC(=O)c1sc(NC(=O)COc2ccc([N+](=O)[O-])cc2)nc1C,98*,0,nt,0,-3,2
O=[N+]([O-])c1ccc(/C=N/N=C/c2ccc([N+](=O)[O-])o2)o1,53*,0,nt,-1,-2,-19
Cc1noc(C)c1CSc1nc2ccccc2c(=O)n1-c1ccccc1,8,3,5,0,-2,21
O=C(COC(=O)COc1ccc(Cl)cc1Br)NC1CCCC1,nt,0,nt,0,-1,3
C/C(C=NNC(=O)c1n[nH]c2c1CCC2)=C\c1ccccc1,nt,nt,4,nt,nt,nt
CCN(CC)CCOC(=O)c1ccc(N/C=C(/C#N)c2nc(-c3cc4ccccc4oc3=O)cs2)cc1,58*,3,4,0,-3,-2
Cc1nn(C)c(C)c1CN(C)S(=O)(=O)c1ccc2ccccc2c1,-42,2,0,6.5*,0,-2
Cc1cc(-n2c(C)cc(C(=O)CSc3ccc4c(c3)OCCO4)c2C)no1,nt,1,4,0,24*,-1
Oc1ccc(C=NNc2cc(N3CCCC3)nc(N3CCCC3)n2)cc1O,nt,nt,16,nt,nt,nt
O=C(COc1cccc(Cl)c1)Nc1ccc2c(c1)CCC2,105*,0,-1,0,0,3
CN1/C(=C\C=Nc2ccc3ccccc3c2)C(C)(C)c2ccccc21,78*,nt,nt,1,-5,-2
COc1ccc(Cl)cc1NC(=O)C(=O)NN=Cc1cc(C)n(-c2ccc(C)cc2)c1C,nt,nt,-16,nt,nt,nt
COc1cc(C2C(C#N)=C(N)Oc3cc(N)ccc32)cc(OC)c1OC (stereo unspecified),26,0,-3,0,-3,32*
O=C(Nc1cc(Cl)ccc1Cl)P(=O)(O)c1ccccc1,57*,0,0,0,-2,-1
CCN(CC)CCNc1nc2cc(OC)c(OC)cc2c2nc(-c3ccccc3)nn12,-34,0,-111,0,-7,71*
CCOC(=O)c1nnn(-c2nonc2-n2cccc2)c1CN1CCC(C)CC1,-10,0,0,0,-4,-5
